Tests used:
mouse Abcg2 = target: T1, mouse Abcg2 (Mus musculus, UniProt Q7TMS5); assay: Transepithelial transport across MDCKII monolayers over-expressing mouse Abcg2; type: in vitro ADME
T1 sequence (Q7TMS5 1-657): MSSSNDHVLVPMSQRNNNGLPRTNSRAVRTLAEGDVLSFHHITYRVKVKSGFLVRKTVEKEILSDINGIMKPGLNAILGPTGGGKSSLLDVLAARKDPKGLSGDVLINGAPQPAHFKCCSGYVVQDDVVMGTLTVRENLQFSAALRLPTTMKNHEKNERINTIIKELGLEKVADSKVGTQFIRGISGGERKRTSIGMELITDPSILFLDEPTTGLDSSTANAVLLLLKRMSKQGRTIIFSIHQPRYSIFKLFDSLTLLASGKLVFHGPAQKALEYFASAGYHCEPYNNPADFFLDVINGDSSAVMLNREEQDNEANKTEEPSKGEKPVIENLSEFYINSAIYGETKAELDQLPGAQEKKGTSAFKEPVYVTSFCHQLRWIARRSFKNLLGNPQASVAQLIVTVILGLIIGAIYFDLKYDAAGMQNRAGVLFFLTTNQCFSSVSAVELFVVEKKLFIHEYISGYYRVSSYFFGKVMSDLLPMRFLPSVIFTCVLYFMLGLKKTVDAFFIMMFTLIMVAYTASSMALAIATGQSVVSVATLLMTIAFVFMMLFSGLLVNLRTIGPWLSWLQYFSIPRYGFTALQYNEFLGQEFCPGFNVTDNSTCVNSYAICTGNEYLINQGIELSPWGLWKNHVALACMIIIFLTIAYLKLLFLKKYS

ABCG2 = target: T2, ABCG2 (Mus musculus, UniProt Q7TMS5); type: in vivo; conditions: Ko143 0, 1, 3 and 10 mg-kg^−1 i.p., 20 min prior to URB937 25 mg-kg^−1 s.c., ex vivo 1 h after URB937
T2 sequence (Q7TMS5 1-657): T1 sequence (Q7TMS5 1-657)

human ABCG2 = target: T3, human ABCG2 (Homo sapiens, UniProt Q9UNQ0)
T3 sequence (Q9UNQ0 1-655): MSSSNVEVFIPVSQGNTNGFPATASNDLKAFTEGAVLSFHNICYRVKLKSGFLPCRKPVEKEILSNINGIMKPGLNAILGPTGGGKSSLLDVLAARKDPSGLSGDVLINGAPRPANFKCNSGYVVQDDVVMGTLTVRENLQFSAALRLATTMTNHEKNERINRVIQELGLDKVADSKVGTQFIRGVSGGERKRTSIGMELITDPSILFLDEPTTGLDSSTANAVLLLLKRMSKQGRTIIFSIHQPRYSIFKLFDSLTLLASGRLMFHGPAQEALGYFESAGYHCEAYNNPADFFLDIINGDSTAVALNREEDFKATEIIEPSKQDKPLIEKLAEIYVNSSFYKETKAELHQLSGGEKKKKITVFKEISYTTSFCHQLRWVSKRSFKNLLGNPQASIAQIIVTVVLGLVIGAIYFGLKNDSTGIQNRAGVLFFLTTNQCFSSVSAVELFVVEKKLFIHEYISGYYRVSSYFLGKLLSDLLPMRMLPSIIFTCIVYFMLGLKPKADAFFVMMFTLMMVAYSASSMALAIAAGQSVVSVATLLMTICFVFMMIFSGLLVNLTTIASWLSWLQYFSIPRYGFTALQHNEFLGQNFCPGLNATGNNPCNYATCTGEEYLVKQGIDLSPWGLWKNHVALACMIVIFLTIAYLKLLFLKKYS

[1] = Transepithelial transport across MDCKII parental monolayers; type: in vitro ADME, canine; conditions: dog, MDCK
FAAH [2] = target: T4, FAAH (Mus musculus, UniProt O08914); conditions: cited from earlier work
T4 sequence (O08914 1-579): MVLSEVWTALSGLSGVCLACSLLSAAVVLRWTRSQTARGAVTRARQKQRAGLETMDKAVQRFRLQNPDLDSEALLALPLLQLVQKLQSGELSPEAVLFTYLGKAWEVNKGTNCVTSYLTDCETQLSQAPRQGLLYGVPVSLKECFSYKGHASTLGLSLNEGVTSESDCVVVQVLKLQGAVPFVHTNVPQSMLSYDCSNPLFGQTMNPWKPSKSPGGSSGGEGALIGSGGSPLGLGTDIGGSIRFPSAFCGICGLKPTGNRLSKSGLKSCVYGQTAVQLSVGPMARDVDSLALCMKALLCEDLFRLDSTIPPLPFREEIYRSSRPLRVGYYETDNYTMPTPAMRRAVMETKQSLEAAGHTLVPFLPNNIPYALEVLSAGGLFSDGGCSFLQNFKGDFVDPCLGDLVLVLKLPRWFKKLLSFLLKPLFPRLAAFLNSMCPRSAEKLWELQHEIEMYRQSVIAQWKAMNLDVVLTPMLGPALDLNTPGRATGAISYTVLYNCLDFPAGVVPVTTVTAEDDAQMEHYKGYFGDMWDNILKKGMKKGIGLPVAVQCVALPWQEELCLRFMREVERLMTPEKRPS

FAAH [3] = target: T4, FAAH; assay: Ex vivo FAAH activity in tissues of wild-type and Abcg2-/- mice after URB937; conditions: URB937 25 mg-kg^−1 s.c., 1 h
Summary of the method: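 Male Abcg2−/− mice (n = 4) and wild-type FVB littermates (n = 5), 9–13 weeks, given test compound at 25 mg-kg−1 s.c. in saline/PEG400/Tween-80 (18:1:1). Killed 1 h later; tissues homogenized in 50 mM Tris-HCl pH 7.5 with 0.32 M sucrose. FAAH assay: 37°C, 30 min, 0.05% BSA, 50 µg protein (100 µg liver), 10 µM anandamide plus [3H]-anandamide. Read-out: aqueous-phase scintillation counting; mean ± SEM.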

[4] = Plasma and tissue levels of URB937 in wild-type and Abcg2-/- mice; type: in vivo, mouse; conditions: 25 mg-kg^−1 s.c., mean ± SEM; for Level of URB937 in brain / Level of URB937 in kidney / Level of URB937 in liver / Level of URB937 in spinal cord: 1 h; for concentration at 1 h: mouse, plasma, sc, 25 mg-kg^−1, Level of URB937 in plasma
Summary of the method: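 Dosing: test compound 25 mg-kg−1 s.c. in saline/PEG400/Tween-80 (18:1:1) to Abcg2−/− (n = 4) and wild-type littermates (n = 5); killed at 1 h. Plasma obtained by cardiac puncture and spun 2000 × g. Tissue homogenates and plasma extracted with methanol/chloroform (1:2) containing internal standard. Analysis by ESI-LC/MS on a C18 column with a methanol/water gradient (0.25% acetic acid, 5 mM ammonium acetate) at m/z 377; mean ± SEM.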

COc1ccc2c3c([nH]c2c1)[C@H](CC(C)C)N1C(=O)[C@H](CCC(=O)OC(C)(C)C)NC(=O)[C@@H]1C3 [Ko143, reference compound]
inhibition of Abcg2-mediated transport of URB937 (mouse Abcg2; Ko143 1 µM, URB937 5 µM, MDCKII-Abcg2): completely inhibited
brain FAAH activity (ABCG2): dose-dependent decrease

NC(=O)c1cccc(-c2cc(OC(=O)NC3CCCCC3)ccc2O)c1 [URB937, cyclohexylcarbamic acid 3'-carbamoyl-6-hydroxybiphenyl-3-yl ester]
efflux ratio at 4 h, 5 µM (mouse Abcg2; mouse): 13.6
increase of relative transport ratio by over-expression vs parental cells (mouse Abcg2; mouse Abcg2 over-expression): ~10 folds
increase of relative transport ratio by over-expression vs parental cells (human ABCG2): ~10 folds
efflux ratio at 4 h, 5 µM [1]: 1.5
potency at inhibiting FAAH activity in mouse liver relative to mouse brain (FAAH [2]; mouse liver vs mouse brain): 400 times
half-maximal effective dose (ID50), liver FAAH activity (FAAH [2]; systemic administration in mice, liver): 0.1 mg/kg
FAAH activity in forebrain, hypothalamus and spinal cord (FAAH [2]; systemic administration in mice): fails to alter
reduction in FAAH activity in brain and spinal cord (FAAH [3]; Abcg2^−/− mice compared to wild-type): 80%
FAAH activity in liver and kidney tissue (FAAH [3]; wild-type and Abcg2^−/− mice): nearly abolished
inhibition of FAAH activity in CNS (FAAH [3]; wild-type mice): almost no inhibition
Level of URB937 in brain ([4]; Abcg2^−/− mice): 1.15 ± 0.04 pmol/mg
Level of URB937 in kidney ([4]; Abcg2^−/− mice): 34.97 ± 0.35 pmol/mg
Level of URB937 in liver ([4]; Abcg2^−/− mice): 7.75 ± 2.3 pmol/mg
Level of URB937 in spinal cord ([4]; Abcg2^−/− mice): 0.80 ± 0.10 pmol/mg
concentration at 1 h ([4]; Abcg2^−/− mice): 6.95 ± 0.9 µM
concentration at 1 h ([4]; wild-type mice): 8.34 ± 1.7 µM
Level of URB937 in brain ([4]; wild-type mice): 0.46 ± 0.12 pmol/mg
Level of URB937 in kidney ([4]; wild-type mice): 33.88 ± 3.3 pmol/mg
Level of URB937 in liver ([4]; wild-type mice): 7.51 ± 3.1 pmol/mg
Level of URB937 in spinal cord ([4]; wild-type mice): 0.29 ± 0.04 pmol/mg
